Results: ChEMBL document CHEMBL4368903, “Identification of GSK3186899/DDD853651 as a Preclinical Development Candidate for the Treatment of Visceral Leishmaniasis” (J Med Chem, 2019)
≈ marks a conversion by molar mass, not a printed value. Blank lines part the entries; values can stand above or below the compound they belong to.

Tests used:
Leishmania donovani [1] = test: Antileishmanial activity against Leishmania donovani […] in human THP1 cells by intramacrophage assay; type: functional, organism-based; conditions: for EC50: Leishmania donovani, THP-1
[2] = Kinetic aqueous solubility of the compound in phosphate buffer at pH 7.4 by CLND assay; type: physicochemical; conditions: for solubility kinetic: phosphate buffer, read-out: Kinetic_solubility; for Kinetic_solubility: buffer
Method in brief: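 From 10 mM DMSO stock diluted 1:20 into pH 7.4 PBS, equilibrated 1 h at RT, filtered. Filtrate quantified by calibrated flow-injection CLND. Dynamic range 1–500 μM.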

[3] = Solubility of compound in fasted simulated intestinal fluid at 1 mg after 4 hrs by HPLC-UV analysis; type: physicochemical; conditions: for solubility at 4 h: fasted simulated intestinal fluid; for solubility: 4 h
Method in brief: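 1 mg solid shaken in 1 mL FaSSIF (3 mM sodium taurocholate, 0.75 mM lecithin, phosphate buffer pH 6.5) at 900 rpm for 4 h at room temperature, then filtered. Supernatant quantified by HPLC-UV against single-point DMSO calibration. Range 1–1000 μg/mL.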

[4] = Lipophilicity, log D of the compound at pH 7.4 assessed as chromatographic hydrophobicity index; type: physicochemical; conditions: buffer
Method in brief: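 Reversed-phase C18 HPLC with fast acetonitrile gradient. CHI taken from gradient retention time via a calibration line of standards. ChromLogD = 0.0857 × CHI − 2.00.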

[5] = Dissociation constant, pKa of the compound by UV-spectroscopy; type: physicochemical
Method in brief: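 Sirius T3 acid–base titration with UV read-out: 5 μL of 10 mM sample, absorbance over 54 pH values in about 5 min. Methanol cosolvent with Yasuda–Shedlovsky extrapolation used when precipitation occurred.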

THP-1 = test: Cytotoxicity against human THP1 cells; type: cell-based
[6] = Intrinsic clearance in CD1 mouse liver microsomes at 0.5 uM after 3 to 30 mins in presence of NADPH by UPLC-MS/MS analysis; type: ADME, Microsome
Method in brief: (§1)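 0.5 μM compound with female CD1 mouse or human liver microsomes, started with excess NADPH in 50 mM potassium phosphate pH 7.4. Aliquots at 0, 3, 6, 9, 15 and 30 min quenched in acetonitrile with internal standard. UPLC-MS/MS; rate constant from exponential decay of compound/IS ratio. Verapamil as positive control.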

HepG2 = test: Cytotoxicity against human HepG2 cells; type: cell-based
[7] = Intrinsic clearance in human liver microsomes at 0.5 uM after 3 to 30 mins in presence of NADPH by UPLC-MS/MS analysis; type: ADME, Microsome; method in brief: as §1
[8] = Fraction unbound in CD1 mouse plasma at 10 ug/ml after 15 mins by UPLC-MS/MS analysis; type: ADME, cell-free
[9] = Fraction unbound in human plasma at 10 ug/ml after 15 mins by UPLC-MS/MS analysis; type: ADME, cell-free
[10] = AUClast in BALB/c mouse at 10 mg/kg, po measured up to 24 hrs by UPLC-MS/MS analysis; type: ADME, organism-based; design: time < 24 hr, dose 10 mg/kg, route oral; conditions: in vivo
Method in brief: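 Female Balb/c mice (n=3) dosed orally in 10% (v/v) DMSO, 60% PEG 400, 30% deionized water. AUC0–last (to last measurement) derived from the mean blood concentration–time curve.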

[11] = Cmax in BALB/c mouse at 10 mg/kg, po measured up to 24 hrs by UPLC-MS/MS analysis; type: ADME, organism-based; design: dose 10 mg/kg, route oral; conditions: in vivo
Method in brief: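 Single oral dose to female Balb/c mice (n=3) in 10% DMSO/60% PEG400/30% water. Blood sampled at 0.08–24 h and mixed with two volumes of water. Compound quantified by UPLC-MS/MS. Parameters taken from the mean blood concentration–time curve.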

[12] = Blood clearance in BALB/c mouse at 10 mg/kg, […] measured up to 24 hrs by UPLC-MS/MS analysis; type: ADME, organism-based; conditions: whole blood
[13] = Volume of distribution at steady state in BALB/c mouse at 10 mg/kg, po measured up to 24 hrs by UPLC-MS/MS analysis; type: ADME, organism-based; conditions: in vivo
Method in brief: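 Female Balb/c mice (n = 3) were dosed in 10% (v/v) DMSO, 60% PEG 400 and 30% deionized water. Compound in blood was quantified by UPLC-MS/MS, and parameters were derived from the mean blood concentration–time curve.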

[14] = Oral bioavailability in BALB/c mouse at 10 mg/kg measured up to 24 hrs by UPLC-MS/MS analysis; type: ADME, organism-based; conditions: in vivo
Leishmania donovani [15] = test: Antileishmanial activity against Leishmania donovani LV9 amastigotes infected in BALB/c mouse assessed as suppression of parasite load within liver at 50 mg/kg, po administered bid for 5 days relative to control; type: functional
Method in brief: (§2)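 Female BALB/c mice, 5 per group, infected i.v. with about 2×10^7 L. donovani LV9 amastigotes harvested from infected hamster spleen. Oral dosing starts day 7 post-infection, in 0.5% HPMC/0.4% Tween 80/0.5% benzyl alcohol, or 10% DMSO/60% PEG400/30% water for the 5-day 50 mg/kg regimen. Dosing solutions made fresh daily. Killed day 14 (5-day) or 19 (10-day). Liver smears give LDU (amastigotes/500 nucleated cells × organ weight). Mean LDU compared with vehicle control gives % suppression.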

[16] = Permeability of the compound by artificial membrane permeability assay; type: ADME; conditions: PAMPA; read-out: permeability
Leishmania donovani [17] = test: Antileishmanial activity against Leishmania donovani axenic amastigote; type: functional, organism-based
Leishmania donovani [18] = test: Antileishmanial activity against Leishmania donovani LV9 amastigotes infected in BALB/c mouse assessed as suppression of parasite load within liver at 100 mg/kg, po administered bid for 5 days relative to control; type: functional; method in brief: as §2
Leishmania donovani [19] = test: Antileishmanial activity against Leishmania donovani LV9 amastigotes infected in BALB/c mouse assessed as suppression of parasite load within liver at 10 mg/kg, po administered bid for 10 days relative to control; type: functional; method in brief: as §2
Leishmania donovani [20] = test: Antileishmanial activity against Leishmania donovani LV9 amastigotes infected in BALB/c mouse assessed as suppression of parasite load within liver at 25 mg/kg, po administered bid for 10 days relative to control; type: functional; method in brief: as §2
Leishmania donovani [21] = test: Antileishmanial activity against Leishmania donovani LV9 amastigotes infected in BALB/c mouse assessed as suppression of parasite load within liver at 50 mg/kg, po administered bid for 10 days relative to control; type: functional; method in brief: as §2
[22] = Mean AUClast in Sprague-Dawley rat at 10 mg/kg, po measured up to 24 hrs by UPLC-MS/MS analysis; type: ADME, organism-based; design: dose 10 mg/kg, time < 24 hr, route oral; conditions: in vivo
Method in brief: (§3)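 Male Sprague–Dawley rats (n=3) given oral gavage as 1% methylcellulose suspension at 10, 100 or 300 mg/kg. Tail-vein blood at 0.25–24 h into K-EDTA, diluted in 0.1N Hepes and stored at −20 °C. Protein precipitation, then LC-MS/MS (range 2.90–2860 ng/mL). AUC0–t by linear up-log down trapezoidal rule.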

[23] = Mean AUClast in Sprague-Dawley rat at 100 mg/kg, po measured up to 24 hrs by UPLC-MS/MS analysis; type: ADME, organism-based; design: dose 100 mg/kg, time < 24 hr, route oral; conditions: in vivo; method in brief: as §3
[24] = Mean AUClast in Sprague-Dawley rat at 300 mg/kg, po measured up to 24 hrs by UPLC-MS/MS analysis; type: ADME, organism-based; design: dose 300 mg/kg, time < 24 hr, route oral; conditions: in vivo; method in brief: as §3

Structure (SMILES): O=S(=O)(CCC(F)(F)F)N[C@H]1CC[C@H](Nc2ncc3c(-c4ccccn4)n[nH]c3n2)CC1
EC50 (Leishmania donovani [1]): 0.501 µM
EC50 (THP-1): 50.1 µM
CLH [6]: 0.6 mL/min/g
EC50 (HepG2): > 100 µM
CLH [7]: < 0.5 mL/min/g
solubility kinetic [2]: 8 µM (≈ 3.76 µg/mL)
fraction unbound at 0.25 h, 10 ug/ml [8]: 0.13
fraction unbound at 0.25 h, 10 ug/ml [9]: 0.08
AUC(0-t) at 24 h [10]: 17400 ng·h/mL
Cmax [11]: 1910 ng/mL
CL/F [12]: 4 mL/min/kg
Vdss [13]: 0.9 L/kg
bioavailability [14]: 44%
solubility at 4 h [3]: < 1 µg/mL
pKa [5]: 3.2
Activity (Leishmania donovani [15]): 85%
Papp [16]: 44 ×10⁻⁶ cm/s

Structure (SMILES): CC(C)CC(=O)c1sc(NC2CCCCC2)nc1N
EC50 (Leishmania donovani [17]): 50.1 µM

Structure (SMILES): CC1COCCN1c1n[nH]c2nc(N[C@H]3CC[C@H](NS(=O)(=O)CCC(F)(F)F)CC3)ncc12 (stereo in doubt; 37)
EC50 (Leishmania donovani [1]): 2 µM
Kinetic_solubility [2]: >= 292 uM
solubility [3]: 118 µg/mL (≈ 240 µM)

Structure (SMILES): CC(C)CS(=O)(=O)N[C@H]1CC[C@H](Nc2ncc3c(N4CCOCC4)n[nH]c3n2)CC1
EC50 (Leishmania donovani [1]): 0.501 µM
EC50 (THP-1): > 50.1 µM
CLH [6]: 0.9 mL/min/g
EC50 (HepG2): > 100 µM
CLH [7]: 1.8 mL/min/g
solubility kinetic [2]: 328 µM (≈ 144 µg/mL)
fraction unbound at 0.25 h, 10 ug/ml [8]: 0.37
fraction unbound at 0.25 h, 10 ug/ml [9]: 0.33
solubility at 4 h [3]: 9 µg/mL (≈ 20.6 µM)
Activity (Leishmania donovani [18]): 94%
Activity (Leishmania donovani [19]): 36%
Activity (Leishmania donovani [20]): 74%
Activity (Leishmania donovani [21]): 97%
AUC(0-t) at 24 h [22]: 162 ng·h/mL
AUC(0-t) at 24 h [23]: 2960 ng·h/mL
AUC(0-t) at 24 h [24]: 2380 ng·h/mL

Structure (SMILES): O=S(=O)(CCC(F)(F)F)N[C@H]1CC[C@H](Nc2ncc3c(N4CCCC4)n[nH]c3n2)CC1
EC50 (Leishmania donovani [1]): 2 µM
solubility kinetic [2]: 12 µM (≈ 5.54 µg/mL)
chromatographic logD [4]: 4

Structure (SMILES): O=S(=O)(CCC(F)(F)F)N[C@H]1CC[C@H](Nc2ncc3c(C4CCOCC4)n[nH]c3n2)CC1
EC50 (Leishmania donovani [1]): 3.16 µM
solubility kinetic [2]: 35 µM (≈ 16.7 µg/mL)
chromatographic logD [4]: 3.2

Structure (SMILES): O=S(=O)(CCC(F)(F)F)N[C@H]1CC[C@H](Nc2ncc3c(N4CCCCC4)n[nH]c3n2)CC1
EC50 (Leishmania donovani [1]): 1.58 µM
solubility kinetic [2]: 46 µM (≈ 21.9 µg/mL)
chromatographic logD [4]: 4.4

The next lines start with results.

pEC50 (Leishmania donovani [1]): 5.4
solubility kinetic [2]: 412 µM (≈ 204 µg/mL)
solubility at 4 h [3]: 283 µg/mL (≈ 571 µM)
Structure (SMILES): COc1nc(N[C@H]2CC[C@H](NS(=O)(=O)CC3CCCO3)CC2)nc2[nH]nc(N3CCOCC3)c12 (stereo in doubt; 34)

EC50 (Leishmania donovani [1]): 3.16 µM
solubility kinetic [2]: 259 µM (≈ 124 µg/mL)
chromatographic logD [4]: 3
solubility at 4 h [3]: 7 µg/mL (≈ 14.7 µM)
pKa [5]: 3.7
Structure (SMILES): O=S(=O)(CCC(F)(F)F)N[C@H]1CC[C@H](Nc2ncc3c(N4CCOCC4)n[nH]c3n2)CC1

EC50 (Leishmania donovani [1]): > 50.1 µM
CLH [6]: 9.5 mL/min/g
CLH [7]: 1.9 mL/min/g
Structure (SMILES): CC(C)Cc1n[nH]c2nc(N[C@H]3CC[C@H](NC(=O)Cc4ccccc4)CC3)ncc12
EC50 (THP-1): > 50.1 µM
EC50 (HepG2): 50.1 µM

EC50 (Leishmania donovani [1]): 5.01 µM
solubility kinetic [2]: 52 µM (≈ 25.6 µg/mL)
solubility at 4 h [3]: 23 µg/mL (≈ 46.8 µM)
Structure (SMILES): C[C@@H]1CN(c2n[nH]c3nc(N[C@H]4CC[C@H](NS(=O)(=O)CCC(F)(F)F)CC4)ncc23)CCO1

EC50 (Leishmania donovani [1]): 6.31 µM
Kinetic_solubility [2]: 421 µM
solubility [3]: 208 µg/mL (≈ 420 µM)
Structure (SMILES): COc1nc(N[C@H]2CC[C@H](NS(=O)(=O)CC3CCCO3)CC2)nc2[nH]nc(N3CCOCC3)c12 (stereo in doubt; 35)

EC50 (Leishmania donovani [1]): 31.6 µM
solubility kinetic [2]: 346 µM (≈ 165 µg/mL)
chromatographic logD [4]: 1.6
Structure (SMILES): O=S(=O)(CCC(F)(F)F)N[C@H]1CC[C@H](Nc2ncc3c(N4CCNCC4)n[nH]c3n2)CC1

EC50 (Leishmania donovani [1]): 6.31 µM
solubility kinetic [2]: 11 µM (≈ 5.18 µg/mL)
chromatographic logD [4]: 3
Structure (SMILES): O=S(=O)(CCC(F)(F)F)N[C@H]1CC[C@H](Nc2ncc3c(-c4cncnc4)n[nH]c3n2)CC1

pEC50 (Leishmania donovani [1]): 5.6
solubility kinetic [2]: ≥ 310 µM
solubility at 4 h [3]: 88 µg/mL (≈ 179 µM)
Structure (SMILES): CC1COCCN1c1n[nH]c2nc(N[C@H]3CC[C@H](NS(=O)(=O)CCC(F)(F)F)CC3)ncc12 (stereo in doubt; 36)

EC50 (Leishmania donovani [1]): 1.26 µM
solubility kinetic [2]: 311 µM (≈ 158 µg/mL)
solubility at 4 h [3]: 53 µg/mL (≈ 104 µM)
Structure (SMILES): COc1nc(N[C@H]2CC[C@H](NS(=O)(=O)CCC(F)(F)F)CC2)nc2[nH]nc(N3CCOCC3)c12
